Usually IC50 stands for the concentration needed to halve the response being measured. The Emax is the maximal effect, on the per cent scale that the assay sets. In general, Ki refers to the dissociation constant of the complex between target and ligand, obtained from inhibition or displacement. Usually inhibition stands for the percentage by which the read-out fell short of the control. As usually defined, the EC50 is the midpoint of the concentration-response curve.

Data set [1] addresses T1, Mu-type opioid receptor (Mus musculus, UniProt P42866). The experiment in a line: Antagonist activity at mouse MOR expressed in CHO cells assessed as inhibition of DAMGO-induced calcium mobilization preincubated for 60 mins measured after 15 mins by calcium mobilization assay. The class given is functional, cell-based. In outline: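 mMOR-CHO cells transfected with Gα for 4 h, plated and cultured 24 h. Triplicates; IC50 by nonlinear regression.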
For orientation: Calcium assays in cells follow changes in intracellular calcium, usually with a dye or a luminescent sensor.

Data set [2] addresses Mu-type opioid receptor (Mus musculus) (UniProt P42866). Briefly: Agonist activity at mouse MOR expressed in CHO cell membranes assessed as stimulation of [35S]-GTPgammaS binding measured after 1 hr by scintillation counting analysis relative to DAMGO. The class given is functional. The following applies: Cell membrane. For orientation: GTPγS is a poorly hydrolysed GTP analogue; its binding reports G protein activation.

Data set [3] concerns the target T1, Mu-type opioid receptor. Briefly: Displacement of [3H]-naloxone from mouse MOR expressed in CHO cells incubated for 1.5 hrs by competitive radioligand binding assay. It is filed as cell-based. The procedure, abridged:
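Mouse MOR CHO membranes (30 μg) with [3H]naloxone and test compound in TME buffer (50 mM Tris, 3 mM MgCl2, 0.2 mM EGTA, pH 7.4), 1.5 h at 30 °C, then filtered. IC50 converted to Ki by Cheng–Prusoff.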
On the technique in general: In a radioligand displacement assay an active substance lowers the binding of a labelled ligand.

The target of data set [4] is T2, C-C chemokine receptor type 5 (Homo sapiens, UniProt P51681). Briefly: Antagonist activity at CCR5 (unknown origin) expressed in HOS cells co-expressing Gqi-5 assessed as inhibition CCL5-stimulated Ca2+ mobilization by calcium mobilization assay. The class given is functional, cell-based. In outline: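 HOS-CCR5 cells transfected with Gqi5, used 48 h post-transfection and loaded with Fluo4-AM for 45 min. Compound preincubated 15 min, then CCL5 (20 μL of 200 nM) added after 16 s of reading.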
Target sequence in this assay (P51681 whole entry): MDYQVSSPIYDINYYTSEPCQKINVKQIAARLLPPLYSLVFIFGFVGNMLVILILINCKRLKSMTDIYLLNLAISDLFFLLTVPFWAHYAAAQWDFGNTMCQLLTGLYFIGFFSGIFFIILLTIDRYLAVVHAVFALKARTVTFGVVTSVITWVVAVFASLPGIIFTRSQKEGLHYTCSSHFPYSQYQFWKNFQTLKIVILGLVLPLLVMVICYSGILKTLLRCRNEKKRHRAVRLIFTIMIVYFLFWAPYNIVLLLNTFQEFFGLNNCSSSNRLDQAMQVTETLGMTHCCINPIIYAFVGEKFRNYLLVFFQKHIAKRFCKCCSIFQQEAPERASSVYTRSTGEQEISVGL

The nature of data set [5]: Cytotoxicity against human GHOST CCR5 cells assessed as reduction in cell viability measured after 6 days by XTT assay. It is filed as toxicity, cell-based. The following applies: time 6 day, read-out: TC50. In outline:
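GHOST CCR5 cells treated in triplicate at the same 6 concentrations without virus, 6 days at 37 °C. XTT/PMS added for 4 h at 37 °C and absorbance read at 450 nm (650 nm reference).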

Data set [6] addresses T2, C-C chemokine receptor type 5. Briefly: Agonist activity at CCR5 (unknown origin) expressed in HOS cells co-expressing Gqi-5 assessed as stimulation of Ca2+ mobilization by calcium mobilization assay. The class given is functional, cell-based. The procedure, abridged:
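HOS-CCR5 cells transiently transfected with Gqi5, used 48 h later. Fluo4-AM loaded 45 min, compounds added, plate read 120 s at ex494/em516. Agonist arm: compound response recorded against CCL5 under the same conditions.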
Target sequence in this assay (P51681 whole entry, looked up): as the sequence (P51681 whole entry) above

The target of data set [7] is C-C chemokine receptor type 5 (Macaca mulatta, UniProt P61813). Briefly: Displacement of […] from recombinant rhesus macaque CCR5 expressed in Chem-1 cells by competitive radioligand binding assay. The class given is cell-based. In outline:
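Rhesus CCR5 Chem-1 membranes (3 μg) in HEPES buffer pH 7.4 with 0.2% BSA, 0.10 nM [125I]MIP-1α and six concentrations from 0.1 nM to 10 μM, 90 min at 25 °C. Nonspecific binding with 0.1 μM MIP-1β; filters counted. Ki by Cheng–Prusoff (KD 0.31 nM, historical value).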

A short description of data set [8]: Therapeutic index, ratio of TC50 for human GHOST CCR5 cells to EC50 for inhibition of CCR5-mediated HIV-1 Bal entry in human GHOST CCR5 cells. The class given is toxicity, cell-based. The following applies: read-out: TI. The procedure, abridged: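 GHOST-CCR5 cells plated at 1×10^4/well, cultured 24 h, then compounds at 6 concentrations (0.001–100 μM) in triplicate. Efficacy plates got HIV-1 BaL at a predetermined titer; 6 days at 37 °C. Supernatant RT activity measured by tritiated TTP incorporation on poly rA/oligo dT gives EC50. […] TI = TC50/EC50.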

Data set [9] addresses T2, C-C chemokine receptor type 5. The experiment in a line: Inhibition of CCR5-mediated Luc-expressing HIV1 BaL Env-pseudotype virus infection in PHA-stimulated CCR5 expressing leukocytes containing human PBMC assessed as inhibition of viral entry in presence of 10 nM […] by measuring luminescence at 100 nM pretreated for 1 hr before infection measured after 2 days of infection. The class given is cell-based. As to conditions: filed as antagonist. The procedure, abridged: (§1)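 Compound 100 nM added 1 h before infection with BaL Env-pseudotyped luciferase virus (50 pg p24/10^6 cells) in 24-well plates. Lysate luciferase measured; RLU normalized to infected untreated cells.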
Target sequence in this assay (P51681 whole entry, looked up): as the sequence (P51681 whole entry) above

The target is the same in data set [10]. Briefly: Inhibition of CCR5-mediated Luc-expressing HIV1 BaL Env-pseudotype virus infection in CCR5 expressing leukocytes containing human PBMC assessed as inhibition of viral entry by measuring luminescence pretreated for 1 hr before infection measured after 2 days of infection. The class given is cell-based. The following applies: filed as antagonist. In outline:
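[…] donor PBMCs, 2×10^5/well, in RPMI with 20 U/mL IL-2. Compound added 1 h before infection with BaL Env-pseudotyped luciferase virus (1.5 ng p24/well) and kept in culture. Luminescence read after 2 days.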
Target sequence in this assay (P51681 whole entry, looked up): as the sequence (P51681 whole entry) above

Data set [11] shares this target. The experiment in a line: Inhibition of CCR5-mediated Luc-expressing HIV1 BaL Env-pseudotype virus infection in PHA-stimulated CCR5 expressing leukocytes containing human PBMC assessed as inhibition of viral entry by measuring luminescence at 100 nM pretreated for 1 hr before infection measured after 2 days of infection. It is filed as cell-based. In outline: as §1
Target sequence in this assay (P51681 whole entry, looked up): as the sequence (P51681 whole entry) above

For data set [12] the target is unchanged. The experiment in a line: Inhibition of CCR5-mediated Luc-expressing HIV1 BaL Env-pseudotype virus infection in PHA-stimulated CCR5 expressing leukocytes containing human PBMC assessed as inhibition of viral entry in presence of 10 nM morphine by measuring luminescence at 100 nM pretreated for 1 hr before infection measured after 2 days of infection. It is filed as cell-based. As to conditions: filed as antagonist. In outline:
as §1
Target sequence in this assay (P51681 whole entry, looked up): as the sequence (P51681 whole entry) above

Data set [13] addresses T1, Mu-type opioid receptor. Briefly: Agonist activity at mouse MOR expressed in CHO cells coexpressing Gqi5 assessed as inhibition of DAMGO-induced calcium mobilization preincubated for 60 mins measured after 15 mins by calcium mobilization assay. The class given is functional, cell-based. The procedure, abridged:
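CHO cells stably expressing mouse MOR, transfected with Gαq15 for 4 h, plated 10,000 cells/well and cultured 24 h. […] Calcium fluorescence read ex494/em516. Triplicate per concentration; IC50 by nonlinear regression.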

Activity calls are given as the source filed them. The rule behind the calls is not given here.

T1 sequence (P42866 whole entry): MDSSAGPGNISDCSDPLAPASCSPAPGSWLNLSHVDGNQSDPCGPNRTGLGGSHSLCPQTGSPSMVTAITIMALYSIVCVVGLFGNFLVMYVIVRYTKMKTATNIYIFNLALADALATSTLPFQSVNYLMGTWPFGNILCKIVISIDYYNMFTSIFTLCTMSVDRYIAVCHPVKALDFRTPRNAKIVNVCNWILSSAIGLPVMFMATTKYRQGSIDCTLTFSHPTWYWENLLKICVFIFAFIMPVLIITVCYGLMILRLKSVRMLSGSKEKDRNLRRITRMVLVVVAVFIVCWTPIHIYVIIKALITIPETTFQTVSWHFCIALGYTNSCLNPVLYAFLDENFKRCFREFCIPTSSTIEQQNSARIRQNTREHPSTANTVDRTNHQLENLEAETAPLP
Chain of Mu-type opioid receptor (Mus musculus) (P42866 whole entry): as above

Regarding `Cc1nnc(C(C)C)n1C1C[C@H]2CC[C@@H](C1)N2CC[C@H](NC(=O)C1CCC(F)(F)CC1)c1ccc(NC(=O)COCC(=O)NCCCCCCCNC(=O)COCC(=O)N[C@@H]2CC[C@@]3(O)[C@H]4Cc5ccc(O)c6c5[C@@]3(CCN4CC3CC3)[C@H]2O6)cc1` (some centres not stated), the IC50 on Mu-type opioid receptor [1] worked out at 40 nM; in data set [4], 126 nM. In [2], the Emax turned out to be 11.7%. The compound also showed a Ki at Mu-type opioid receptor [3] of 51.8 nM. Further, the CC50 at 144 h in data set [5] is more than 100000 nM.

For the compound `CNC(=O)COCC(=O)NCCCCCCCNC(=O)COCC(=O)NCCc1nnc(C(C)C)n1[C@@H]1C[C@H]2CC[C@@H](C1)N2CC[C@H](NC(=O)C1CCC(F)(F)CC1)c1ccccc1`, the outcome in [6] was inactive. Further, in data set [7], the inhibitory constant (Ki) came out at 41 nM.

Turning to `Cc1nnc(C(C)C)n1[C@@H]1C[C@H]2CC[C@@H](C1)N2CC[C@H](NC(=O)C1CCC(F)(F)CC1)c1ccccc1`, the CC50 at 144 h in data set [5] was more than 500 nM.

As to `CC(C)c1nnc(CCNC(=O)COCC(=O)NCCCCCCCCCNC(=O)COCC(=O)N[C@@H]2CC[C@@]3(O)[C@H]4Cc5ccc(O)c6c5[C@@]3(CCN4CC3CC3)[C@H]2O6)n1C1C[C@H]2CC[C@@H](C1)N2CC[C@H](NC(=O)C1CCC(F)(F)CC1)c1ccccc1` (some centres not stated), the 50% inhibitory concentration (IC50) at Mu-type opioid receptor [1] turned out to be 74.4 nM; in [4] it was 965 nM. Also, the Emax in data set [2] was 4.27%. This compound also returned an inhibition constant (Ki) on Mu-type opioid receptor [3] of 11.2 nM.

With `CC(C)c1nnc(CCNC(=O)COCC(=O)NCCCCCNC(=O)COCC(=O)N[C@@H]2CC[C@@]3(O)[C@H]4Cc5ccc(O)c6c5[C@@]3(CCN4CC3CC3)[C@H]2O6)n1C1C[C@H]2CC[C@@H](C1)N2CC[C@H](NC(=O)C1CCC(F)(F)CC1)c1ccccc1` (some centres not stated), the half-maximal inhibitory concentration (IC50) on Mu-type opioid receptor [1] was found to be 1100 nM; in data set [4] it was 1260 nM. For the same compound, the Emax in data set [2] was found to be 19.4%. Further, the affinity on Mu-type opioid receptor [3], expressed as Ki, was 4.23 nM.

Regarding `CC(C)c1nnc(CCNC(=O)COCC(=O)NCCCCCCCNC(=O)COCC(=O)N[C@@H]2CC[C@@]3(O)[C@H]4Cc5ccc(O)c6c5[C@@]3(CCN4CC3CC3)[C@H]2O6)n1C1C[C@H]2CC[C@@H](C1)N2CC[C@H](NC(=O)C1CCC(F)(F)CC1)c1ccccc1` (some centres not stated), the concentration for half-maximal inhibition (IC50) came to 50 nM on Mu-type opioid receptor [1] and 57.5 nM in data set [4]. Further, the selectivity ratio in [8] was more than 1080. The inhibition in data set [9] was 69%; in [10], “Dose-Dependent Effect”; in [11], 22%; in data set [12], 55%. This compound also registered an inhibition constant (Ki) on Mu-type opioid receptor [3] of 6.05 nM. In data set [6], the outcome was inactive. Also, in data set [5], the CC50 at 144 h is more than 100000 nM. Further, the EC50 at Mu-type opioid receptor [13] worked out at 36.3 nM.

(Values after ChEMBL document CHEMBL5042476, “Structure-Based Design and Development of Chemical Probes Targeting Putative MOR-CCR5 Heterodimers to Inhibit Opioid Exacerbated HIV-1 Infectivity” (J Med Chem, 2021).)
